ChEMBL document CHEMBL1130173, “A model for binding of structurally diverse natural product inhibitors of protein phosphatases PP1 and PP2A” (J Med Chem, 1997)
*1 amine or outer side, *2 acyl side, *3 side chain or, on linkers, in order; H or OH if unused. Where a SMILES comes first, the peptide text is derived from it. Bridges are numbered along the chain shown (N, C = ends). [ ]: non-standard residue; d: D form. Adda = CO[C@@H](Cc1ccccc1)[C@@H](C)/C=C(C)/C=C/[C@H](N[*:1])[C@H](C)C(=O)[*:2]; dAsp(3S-Me) = C[C@H](C(=O)[*:3])[C@@H](N[*:1])C(=O)[*:2]; d(γGlu) = O=C(O)[C@@H](CCC(=O)[*:2])N[*:1]; NMeDha = C=C(NC)C(=O)O

Tests used:
[1] = molecular target: T1, Serine-threonine protein phosphatase 2A regulatory subunit (Gallus gallus, UniProt Q8AWE3); assay: (§1) Observed inhibition activity of the compounds against protein phosphatases 2A (PP2A)
T1 sequence (Q8AWE3 whole entry): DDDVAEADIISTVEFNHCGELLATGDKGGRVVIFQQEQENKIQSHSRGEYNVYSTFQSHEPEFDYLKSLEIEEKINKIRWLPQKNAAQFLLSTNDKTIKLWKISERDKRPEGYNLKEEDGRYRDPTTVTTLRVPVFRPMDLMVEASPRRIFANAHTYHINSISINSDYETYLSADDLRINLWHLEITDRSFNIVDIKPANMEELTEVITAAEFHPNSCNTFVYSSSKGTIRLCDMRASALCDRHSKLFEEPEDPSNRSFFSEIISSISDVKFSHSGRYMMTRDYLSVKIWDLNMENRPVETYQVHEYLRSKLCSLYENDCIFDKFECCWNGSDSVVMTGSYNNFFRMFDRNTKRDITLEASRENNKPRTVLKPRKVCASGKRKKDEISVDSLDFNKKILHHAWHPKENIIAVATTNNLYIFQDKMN
Procedure, shortened: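 Commercial PP2A (e.g. 3 mU) in MOPS/2-mercaptoethanol/MgCl2/albumin dilution buffer. Preincubated 10 min with inhibitor at pH 8.0 Tris-HCl. Reaction started with KR-pT-IRR phosphopeptide (0.2 mM stock), 60 min at 22 °C. Released phosphate measured by malachite green at 650 nm after 20 min development; IC50 from inhibition curves.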

[2] = molecular target: T2, Serine/threonine-protein phosphatase 2A 55 kDa regulatory subunit B alpha isoform (Homo sapiens, UniProt P63151); assay: as §1
T2 sequence (P63151 whole entry): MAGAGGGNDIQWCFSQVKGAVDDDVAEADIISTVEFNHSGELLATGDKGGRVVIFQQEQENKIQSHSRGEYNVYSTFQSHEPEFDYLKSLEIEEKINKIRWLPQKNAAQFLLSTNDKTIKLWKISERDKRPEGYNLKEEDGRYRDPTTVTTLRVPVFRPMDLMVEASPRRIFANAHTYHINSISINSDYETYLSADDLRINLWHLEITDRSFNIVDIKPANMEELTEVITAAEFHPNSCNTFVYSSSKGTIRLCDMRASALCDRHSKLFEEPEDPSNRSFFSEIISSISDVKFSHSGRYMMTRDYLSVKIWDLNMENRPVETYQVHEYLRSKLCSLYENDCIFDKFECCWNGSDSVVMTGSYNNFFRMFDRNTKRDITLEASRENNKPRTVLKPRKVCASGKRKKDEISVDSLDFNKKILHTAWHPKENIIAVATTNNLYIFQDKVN

[3] = molecular target: T1, Serine-threonine protein phosphatase 2A regulatory subunit; assay: Observed inhibition activity against protein phosphatase 2A (PP2A)
[4] = molecular target: T1, Serine-threonine protein phosphatase 2A regulatory subunit; assay: Inhibition activity against protein phosphatase 2A (PP2A), activity taken from literature

SMILES	IC50 [1] [nM]	IC50 [3] [nM]	IC50 [4] [nM]	also measured
COC[C@@H]([C@H](O)[C@H](O)C(=O)NCC[C@H](C)c1nc(/C=C/C[C@@H]2O[C@]3(C[C@@H](O)[C@@H]2C)O[C@H]([C@H](C[C@H](O)[C@H](C)[C@H](O)[C@H](C)/C=C(C)/C(C)=C/C=C/C(C)=C\C#N)OC)[C@H](OP(=O)(O)O)C3(C)C)co1)N(C)C [CALYCULIN A]	7.3	–	–	–
COC([C@H](OC(=O)C[C@@H](O)C1=C(C)C(=O)OC1=O)C(C)C)[C@H](O)CC(=O)[C@@H](C)[C@@H](O)CC[C@@H](C)[C@@H]1O[C@]2(CC[C@@H](C)[C@H](CC[C@H](C)C(C)=O)O2)CC[C@@H]1C (single isomer, unassigned) [TAUTOMYCIN]	10	–	–	–
COC[C@@H]([C@H](O)[C@H](O)C(=O)N[C@H](C)C[C@H](C)c1nc(/C=C/C[C@@H]2O[C@]3(C[C@@H](O)[C@@H]2C)O[C@H]([C@H](C[C@H](O)[C@H](C)[C@H](O)[C@H](C)/C=C(C)/C(C)=C/C=C/C(C)=C\C#N)OC)[C@H](OP(=O)(O)O)C3(C)C)co1)N(C)C [CALYCULIN]	9.71	–	–	–
C=C1C(=O)N[C@H](C)C(=O)N[C@@H](CC(C)C)C(=O)N[C@@H](C(=O)O)[C@H](C)C(=O)N[C@@H](CCCNC(=N)N)C(=O)N[C@@H](/C=C/C(C)=C/[C@H](C)[C@H](Cc2ccccc2)OC)[C@H](C)C(=O)N[C@@H](C(=O)O)CCC(=O)N1C [MICROCYSTIN-LR] (R[Adda][d(γGlu)][NMeDha][dA]L[dAsp(3S-Me)]-OH; lactam N-7)	–	–	–	IC50 [2]: 0.065 nM
CC=C1C(=O)N[C@@H](C(=O)O)[C@H](C)C(=O)N[C@@H](CCCNC(=N)N)C(=O)N[C@@H](/C=C/C(C)=C/[C@H](C)[C@H](Cc2ccccc2)OC)[C@H](C)C(=O)N[C@@H](C(=O)O)CCC(=O)N1C	–	0.2	1	–
C=C1[C@@H](O)[C@@H]2O[C@]3(CC[C@H](/C=C/[C@@H](C)[C@@H]4CC(C)=C[C@@]5(O[C@H](C[C@@](C)(O)C(=O)O)CC[C@H]5O)O4)O3)CC[C@H]2O[C@@H]1[C@@H](O)C[C@H](C)[C@H]1O[C@@]2(CCCCO2)CC[C@H]1C [OKADAIC ACID]	–	0.45	1	–
